Assay [1] has as its target Acyl-protein thioesterase 1 (Mus musculus) (UniProt P97823). Kind of assay: Inhibition of FP-rhodamine-labelled recombinant mouse LYPLA1 at 10 uM preincubated for 30 mins followed by FP-rhodamine labelling measured after 30 mins by gel-based competitive ABPP assay.
The target of assay [2] is Acyl-protein thioesterase 2 (Mus musculus) (UniProt Q9WTL7). Kind of assay: Inhibition of FP-rhodamine-labelled recombinant mouse LYPLA2 at 10 uM preincubated for 30 mins followed by FP-rhodamine labelling measured after 30 mins by gel-based competitive ABPP assay.
Sequence of Acyl-protein thioesterase 2 (Mus musculus) (Q9WTL7 whole entry): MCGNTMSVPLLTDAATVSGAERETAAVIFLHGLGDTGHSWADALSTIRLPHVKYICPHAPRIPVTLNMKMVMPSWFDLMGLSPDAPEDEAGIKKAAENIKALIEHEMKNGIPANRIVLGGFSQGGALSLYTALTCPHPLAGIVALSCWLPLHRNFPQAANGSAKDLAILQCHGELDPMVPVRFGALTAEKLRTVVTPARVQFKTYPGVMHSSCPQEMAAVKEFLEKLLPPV
The target of assay [3] is T1, Monoacylglycerol lipase ABHD6 (Mus musculus, UniProt Q8R2Y0).
T1 sequence (Q8R2Y0 whole entry): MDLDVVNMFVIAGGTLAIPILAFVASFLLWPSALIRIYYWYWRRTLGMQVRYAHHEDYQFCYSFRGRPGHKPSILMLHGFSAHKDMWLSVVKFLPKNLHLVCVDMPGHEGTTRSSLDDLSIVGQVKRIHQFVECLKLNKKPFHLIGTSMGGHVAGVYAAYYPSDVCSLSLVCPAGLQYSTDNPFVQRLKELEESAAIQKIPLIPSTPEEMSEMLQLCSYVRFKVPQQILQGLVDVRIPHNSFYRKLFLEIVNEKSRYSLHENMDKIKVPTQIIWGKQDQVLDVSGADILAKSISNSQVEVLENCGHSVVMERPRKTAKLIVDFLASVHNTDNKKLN
As to the kind of experiment: Inhibition of ABHD6 in FP-rhodamine-labelled mouse brain membrane preincubated for 30 mins followed by FP-rhodamine labelling measured after 30 mins by gel-based competitive ABPP assay.

Assay [4] deals with T1, Monoacylglycerol lipase ABHD6. Kind of assay: Inhibition of recombinant mouse ABHD6 expressed in HEK293T using 2-arachidonoylglycerol preincubated for 30 mins followed by substrate addition measured after 30 mins by LC-MS analysis.
Assay [5] deals with Mus musculus. Kind of assay: In vivo inhibition of ABHD6 in C57Bl/6 mouse liver at 5 to 10 mg/kg, ip after 4 hrs by FP-rhodamine/HT-10-labelled gel-based competitive assay. It is filed as functional, organism-based. In outline: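 C57Bl/6 mice dosed i.p. at 1–40 mg kg⁻¹ in 18:1:1 saline/ethanol/PEG40, 10 μL g⁻¹, for 4 hr, then killed. Brain and liver membrane proteomes labelled with FP-rhodamine or HT-01 (1 μM, 30 min, 37 °C) and resolved by SDS-PAGE with in-gel fluorescence scanning.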

Assay [6] concerns Mus musculus. As to the kind of experiment: In vivo inhibition of ABHD6 in C57Bl/6 mouse liver at 10 to 40 mg/kg, po after 4 hrs by FP-rhodamine/HT-10-labelled gel-based competitive assay. It is filed as functional, organism-based.
Assay [7] has as its system Mus musculus. As to the kind of experiment: In vivo inhibition of carboxylesterase-1 in C57Bl/6 mouse liver at 40 mg/kg, po after 4 hrs by FP-rhodamine-labelled gel-based competitive ABPP assay. The class given is functional, organism-based. More on the design: dose 40 mg/kg.
The subject of assay [8] is Mus musculus. As to the kind of experiment: In vivo inhibition of ABHD6 in C57Bl/6 mouse liver at 0.1 mg/kg, ip after 4 hrs by HT-10-labelled gel-based competitive ABPP assay. The class given is functional. The settings on record: C57Bl/6, Liver, route intraperitoneal. In outline:
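C57Bl/6 mice dosed i.p. (18:1:1 v/v/v saline/ethanol/PEG40, 10 μL g⁻¹) across 0.1–1 mg kg⁻¹; after 4 hr, anesthetized with isoflurane, euthanized, liver membrane fraction isolated (Dounce homogenization in PBS pH 7.5, 1,400 × g then 100,000 × g spin). Proteome labeled with HT-01 (1 μM, 30 min, 37 °C), SDS-PAGE, in-gel fluorescence; ABHD6 activity versus vehicle.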

Assay [9] has as its system Mus musculus. Kind of assay: In vivo inhibition of ABHD6 in C57Bl/6 mouse brain at 0.1 to 1 mg/kg, ip after 4 hrs by HT-10-labelled gel-based competitive ABPP assay. It is filed as functional, organism-based. Put shortly:
(§1)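 C57Bl/6 mice dosed i.p. at 0.1, 0.5 or 1 mg kg⁻¹ in 18:1:1 saline/ethanol/PEG40 (ethoxylated castor oil), 10 μL g⁻¹. Killed after 4 hr under isoflurane by cervical dislocation. Brain and liver membrane fractions (100,000 × g) labelled with FP-rhodamine or HT-01 (1 μM, 30 min, 37 °C), then SDS-PAGE and in-gel fluorescence scanning. Liver ABHD6 read from HT-01 gels.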

The subject of assay [10] is Mus musculus. Kind of assay: In vivo inhibition of carboxylesterase-1 in C57Bl/6 mouse liver at 0.1 to 1 mg/kg, ip after 4 hrs by FP-rhodamine-labelled gel-based competitive ABPP assay. The class given is functional, organism-based. Put shortly: as §1
Assay [11] has as its system Mus musculus. As to the kind of experiment: In vivo inhibition of carboxylesterase-1 in C57Bl/6 mouse brain at 0.1 to 1 mg/kg, ip after 4 hrs by FP-rhodamine-labelled gel-based competitive ABPP assay. It is filed as functional, organism-based. Put shortly:
as §1

Assay [12] has as its system Mus musculus. As to the kind of experiment: In vivo inhibition of DAGLbeta in C57Bl/6 mouse liver and bain at 0.1 to 1 mg/kg, ip after 4 hrs by FP-rhodamine-labelled gel-based competitive ABPP assay. It is filed as functional, organism-based. Put shortly:
as §1

The test system of assay [13] is Mus musculus. As to the kind of experiment: In vivo inhibition of FAAH in C57Bl/6 mouse liver and bain at 0.1 to 1 mg/kg, ip after 4 hrs by FP-rhodamine-labelled gel-based competitive ABPP assay. It is filed as functional, organism-based. Put shortly: as §1
Assay [14] concerns Mus musculus. As to the kind of experiment: In vivo inhibition of MGLL in C57Bl/6 mouse liver and bain at 0.1 to 1 mg/kg, ip after 4 hrs by FP-rhodamine-labelled gel-based competitive ABPP assay. The class given is functional, organism-based. In outline: as §1
Assay [15] deals with T2, Fatty-acid amide hydrolase 1 (Mus musculus) (UniProt O08914).
T2 sequence (whole entry): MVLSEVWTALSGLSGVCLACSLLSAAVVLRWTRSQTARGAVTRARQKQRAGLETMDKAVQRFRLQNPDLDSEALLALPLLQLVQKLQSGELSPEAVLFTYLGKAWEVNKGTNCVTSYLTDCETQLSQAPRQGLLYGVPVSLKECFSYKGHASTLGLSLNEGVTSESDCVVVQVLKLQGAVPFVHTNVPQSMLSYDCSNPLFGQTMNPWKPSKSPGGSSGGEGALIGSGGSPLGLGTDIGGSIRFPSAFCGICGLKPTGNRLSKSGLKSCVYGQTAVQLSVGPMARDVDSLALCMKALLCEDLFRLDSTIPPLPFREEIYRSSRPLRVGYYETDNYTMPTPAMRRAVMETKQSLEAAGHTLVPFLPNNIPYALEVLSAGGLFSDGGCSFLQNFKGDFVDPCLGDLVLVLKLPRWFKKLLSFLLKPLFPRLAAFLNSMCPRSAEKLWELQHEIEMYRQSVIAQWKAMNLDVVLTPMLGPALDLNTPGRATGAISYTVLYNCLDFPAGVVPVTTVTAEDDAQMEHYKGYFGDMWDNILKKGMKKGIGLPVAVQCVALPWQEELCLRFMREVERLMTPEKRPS
Kind of assay: Inhibition of mouse brain FAAH at 10 uM after 30 mins by FP-rhodamine ABPP-based SDS-PAGE analysis relative to control.

Assay [16] concerns Mus musculus. As to the kind of experiment: In vivo inhibition of FAAH in C57Bl/6 mouse brain at =>10 mg/kg, po after 4 hrs by FP-rhodamine/HT-10-labelled gel-based competitive assay.
The subject of assay [17] is Mus musculus. Kind of assay: In vivo inhibition of ABHD6 in C57Bl/6 mouse brain at 1 mg/kg, ip after 4 hrs by HT-10-labelled gel-based competitive ABPP assay. More on the design: dose 1 mg/kg. It is filed as functional, organism-based. Put shortly:
as §1

For assay [18], the target named is T1, Monoacylglycerol lipase ABHD6.

Calls of active or inactive are those of the source. No cut-off for these calls is given here.

Sequence of Acyl-protein thioesterase 1 (Mus musculus) (P97823 whole entry): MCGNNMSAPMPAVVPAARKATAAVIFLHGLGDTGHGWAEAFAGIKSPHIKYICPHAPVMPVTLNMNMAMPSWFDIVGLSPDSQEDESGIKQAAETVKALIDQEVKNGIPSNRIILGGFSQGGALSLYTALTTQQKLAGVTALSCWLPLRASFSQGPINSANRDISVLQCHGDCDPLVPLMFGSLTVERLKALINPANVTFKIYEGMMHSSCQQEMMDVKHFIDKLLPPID

What is called IC50 is the concentration at which inhibition is half-maximal. Consider `O=C(c1cccc(-c2ccc(-c3cn(C(=O)N4CCCCC4c4ccccc4)nn3)cc2)c1)N1CCCCC1` (racemic), for which the inhibition entry (in assay [1]; in assay [2]; in the assay with Mus musculus [5]; in the assay with Mus musculus [6]; with Mus musculus [7]) was “Active” throughout. Moreover, the IC50 was determined as 1.3 nM in assay [3] and 13.6 nM in [4].

As usually defined, the inhibition in vivo is the drop in the measured response relative to a control, in per cent. A low value points to a response near the control. In the assay on Mus musculus [8], `O=C(O)c1cccc(-c2ccc(-c3cn(C(=O)N4CCCCC4Cc4ccccc4)nn3)cc2)c1` (racemic) had an inhibition in vivo at 0.1 mg/kg of 80%. Also, the inhibition entry in the assay with Mus musculus [9], in the assay with Mus musculus [10], in the assay with Mus musculus [11], in the assay on Mus musculus [12], with Mus musculus [13] and in the assay on Mus musculus [14] was “inactive” each time. In addition, the inhibition entry (in assay [15]; in the assay on Mus musculus [16]) was “Active” each time.

As to `O=C(N1CCCCC1c1ccccc1)n1cc(-c2ccc(-c3cccc(CO)c3)cc2)nn1` (racemic), the inhibition result (in assay [1]; in assay [2]; in the assay with Mus musculus [17]; in the assay with Mus musculus [10]; in the assay with Mus musculus [11]; in assay [15]) was “Active” in each case. Also, in the assay on Mus musculus [16], the inhibition result is “Active”. For the same molecule, the IC50 in assay [4] (hek-293t) stood at 15.1 nM; in [18], 0.24 nM. For the same molecule, in the assay on Mus musculus [8], 0.1 mg/kg produced 80% inhibition in vivo.

For the origin of these results see ChEMBL document CHEMBL3259629, “Discovery and optimization of piperidyl-1,2,3-triazole ureas as potent, selective, and in vivo-active inhibitors of α/β-hydrolase domain containing 6 (ABHD6)” (J Med Chem, 2013).
